In ChEMBL document CHEMBL1138746, “Indolebutylamines as selective 5-HT(1A) agonists” (J Med Chem, 2004):

Key:
D(2) dopamine receptor = D(2) dopamine receptor (Rattus norvegicus, UniProt P61169); assay: Displacement of [3H]spiperone from dopamine D2 receptor of rat striatal membranes; format: cell membranes, Membrane
In short: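 Rat striatal membranes (0.3–1.0 mg protein/mL) were incubated with 0.1 nM [3H]spiperone in Tris-HCl buffer (pH 7.1) containing 120 mmol/L NaCl, 5 mmol/L KCl, 1 mmol/L CaCl2, 1 mmol/L MgCl2 and 0.1% ascorbic acid, at 37 °C for 15 min. Bound ligand was separated by filtration with three ice-cold washes. Nonspecific binding was defined with 1 mmol/L (+)-butaclamol. IC50 (50% inhibition of binding) came from 5–10 concentrations, each in triplicate.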

[1] = biological target: T1, 5-hydroxytryptamine receptor 1A (Rattus norvegicus, UniProt P19327); assay: Inhibition of 8-OH DPAT bindign to rat hydroxytryptamine 1A receptor in hippocampal membranes
T1 sequence (P19327 whole entry): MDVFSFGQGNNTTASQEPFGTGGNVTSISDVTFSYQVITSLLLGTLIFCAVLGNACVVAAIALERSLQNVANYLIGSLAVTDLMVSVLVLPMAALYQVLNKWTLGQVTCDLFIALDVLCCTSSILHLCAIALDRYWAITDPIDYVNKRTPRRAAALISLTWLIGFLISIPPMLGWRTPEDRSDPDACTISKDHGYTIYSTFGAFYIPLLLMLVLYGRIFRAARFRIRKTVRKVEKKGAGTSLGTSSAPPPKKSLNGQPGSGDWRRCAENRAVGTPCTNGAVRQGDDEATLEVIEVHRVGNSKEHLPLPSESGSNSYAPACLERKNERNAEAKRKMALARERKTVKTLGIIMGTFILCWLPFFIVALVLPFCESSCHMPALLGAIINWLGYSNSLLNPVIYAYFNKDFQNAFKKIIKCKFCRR

Chain of D(2) dopamine receptor (P61169 whole entry): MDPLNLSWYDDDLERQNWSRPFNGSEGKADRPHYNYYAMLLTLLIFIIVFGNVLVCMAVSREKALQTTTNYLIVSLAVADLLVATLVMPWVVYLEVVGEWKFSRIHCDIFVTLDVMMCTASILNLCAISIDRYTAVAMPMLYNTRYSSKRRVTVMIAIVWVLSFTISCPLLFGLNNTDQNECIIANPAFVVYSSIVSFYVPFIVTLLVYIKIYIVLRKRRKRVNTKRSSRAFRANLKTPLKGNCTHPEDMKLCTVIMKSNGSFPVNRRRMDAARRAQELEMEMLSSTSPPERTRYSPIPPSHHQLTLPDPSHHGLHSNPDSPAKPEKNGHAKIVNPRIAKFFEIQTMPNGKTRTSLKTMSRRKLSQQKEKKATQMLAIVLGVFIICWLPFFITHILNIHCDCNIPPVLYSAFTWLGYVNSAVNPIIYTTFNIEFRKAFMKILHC

| Structure (SMILES) | IC50 (D(2) dopamine receptor) [nM] | IC50 [1] [nM] |
| --- | --- | --- |
| COc1ccc(C2=CCN(CCCCc3c[nH]c4ccc(OC)cc34)CC2)cc1 | > 100 | 0.6 |
| COc1ccc2[nH]cc(CCCCN3CC=C(c4ccccc4)CC3)c2c1 |  | 20 |
| COc1ccc2[nH]cc(CCCCN3CCN(c4cc(OC)c(OC)c(OC)c4)CC3)c2c1 | > 100 | 333 |
| COc1ccc2[nH]cc(CCCCN3CCN(c4cc(C)c(OC)c(C)c4)CC3)c2c1 | > 100 | 60 |
| COC(=O)c1ccc2[nH]cc(CCCCN3CCC(c4ccccc4)CC3)c2c1 | 113 | 20 |
| COc1ccc2[nH]cc(CCCCN3CCN(c4ccc(OCc5ccccc5)cc4)CC3)c2c1 | 220 | 30 |
| COc1ccc(N2CCN(CCCCc3c[nH]c4ccc(OCc5ccccc5)cc34)CC2)cc1 | > 100 | 34 |
| COC(=O)c1ccc2[nH]cc(CCCCN3CCN(c4ccc(OC)cc4)CC3)c2c1 | > 100 | 8 |
| COc1ccc2[nH]cc(CCCCN3CCN(c4ccc(NC(C)=O)cc4)CC3)c2c1 | > 100 | 3 |
| O=C(O)c1ccc2[nH]cc(CCCCN3CCC(c4ccccc4)CC3)c2c1 | 1000 | 100 |
| COc1ccc2[nH]cc(CCCCN3CCN(c4ccc5c(c4)OCO5)CC3)c2c1 | 100 | 4 |
| COCCOc1ccc(N2CCN(CCCCc3c[nH]c4ccc(OC)cc34)CC2)cc1 |  | 2 |
| COc1ccc2[nH]cc(CCCCN3CC=C(c4ccc5c(c4)OCO5)CC3)c2c1 | > 100 | 0.4 |
| Oc1ccc2[nH]cc(CCCCN3CC=C(c4ccccc4)CC3)c2c1 [ROXINDOLE] | 5.6 | 0.8 |
| COc1ccc2[nH]cc(CCCCN3CCN(c4ccc(OC)c(OC)c4)CC3)c2c1 | 100 | 10 |
| COc1ccc2[nH]cc(CCCCN3CCN(c4ccc(OC(=O)C(C)(C)C)cc4)CC3)c2c1 |  | 24 |
| Oc1ccc2[nH]cc(CCCCN3CCN(c4ccccc4)CC3)c2c1 | 4.2 | 0.8 |
| CCCCCOc1ccc2[nH]cc(CCCCN3CCN(c4ccc(OC)cc4)CC3)c2c1 | > 100 | 200 |
| COC(=O)c1ccc2[nH]cc(CCCCN3CCN(c4ccccc4)CC3)c2c1 | 31 | 40 |
| COc1ccc(N2CCN(CCCCc3c[nH]c4ccc(OC5CCCC5)cc34)CC2)cc1 | > 100 | 90 |
| COc1ccc2[nH]cc(CCCCN3CCN(c4ccc(O)cc4)CC3)c2c1 | 53 | 2 |
| COc1ccc2[nH]cc(CCCCN3CCN(c4ccccc4)CC3)c2c1 | 32 | 20 |
| CCOc1ccc2[nH]cc(CCCCN3CCN(c4ccc(OC)cc4)CC3)c2c1 | 300 | 2 |
| COc1ccc2[nH]cc(CCCCN3CC=C(c4ccc(O)cc4)CC3)c2c1 | ~100 | 0.4 |
| COc1ccc2[nH]cc(CCCCN3CCN(c4ccc(O[Si](C)(C)C(C)(C)C)cc4)CC3)c2c1 |  | 70 |
| O=C(O)c1ccc2[nH]cc(CCCCN3CCN(c4ccccc4)CC3)c2c1 | > 100 | 40 |

The remaining compounds from weak to strong by IC50 [1], led by results:

| IC50 (D(2) dopamine receptor) [nM] | IC50 [1] [nM] | Structure (SMILES) |
| --- | --- | --- |
| > 100 | 2 | COc1ccc2[nH]cc(CCCCN3CCN(c4ccc5c(c4)CCCO5)CC3)c2c1 |
| 80 | 1 | Oc1ccc2[nH]cc(CCCCN3CCC(c4ccccc4)CC3)c2c1 |
| > 100 | 1 | COc1ccc2[nH]cc(CCCCN3CCN(c4ccc(OC(C)=O)cc4)CC3)c2c1 |
| 28 | 0.9 | CCOCCOCCOc1cccc(N2CCN(CCCCc3c[nH]c4ccc(C(N)=O)cc34)CC2)c1C#N |
| > 100 | 0.8 | CCOc1ccc(N2CCN(CCCCc3c[nH]c4ccc(OC)cc34)CC2)cc1 |
| > 100 | 0.7 | COc1c(Cl)cc(N2CCN(CCCCc3c[nH]c4ccc(C(N)=O)cc34)CC2)cc1Cl |
| 120 | 0.5 | COc1ccc2[nH]cc(CCCCN3CCN(c4ccc5c(c4)OCCO5)CC3)c2c1 |
| > 100 | 0.5 | NC(=O)c1ccc2[nH]cc(CCCCN3CCN(c4ccc5c(c4)CCO5)CC3)c2c1 |
| > 100 | 0.5 | COc1ccc(N2CCN(CCCCc3c[nH]c4ccc(OC(C)=O)cc34)CC2)cc1 |
| > 100 | 0.4 | COc1ccc2[nH]cc(CCCCN3CCN(c4ccc5c(c4)CCO5)CC3)c2c1 |
| 97 | 0.3 | NC(=O)c1ccc2[nH]cc(CCCCN3CCN(c4ccccc4C(N)=O)CC3)c2c1 |
| 40 | 0.2 | NC(=O)c1ccc2[nH]cc(CCCCN3CCN(c4ccc5c(c4)OCCO5)CC3)c2c1 |
| 6.2 | 0.2 | N#Cc1ccccc1N1CCN(CCCCc2c[nH]c3ccc(C(N)=O)cc23)CC1 |
| 156 | 0.2 | NC(=O)c1ccc2[nH]cc(CCCCN3CCN(c4ccc(O)cc4)CC3)c2c1 |
| > 100 | 0.1 | CC(=O)Nc1ccc(N2CCN(CCCCc3c[nH]c4ccc(C(N)=O)cc34)CC2)cc1 |
| 7 | 0.1 | NC(=O)c1ccc2[nH]cc(CCCCN3CCN(c4ccccc4)CC3)c2c1 |
| 1.2 | 0.1 | COc1ccccc1N1CCN(CCCCc2c[nH]c3ccc(C(N)=O)cc23)CC1 |
| 17 | 0.1 | NC(=O)c1ccc2[nH]cc(CCCCN3CCC(c4ccccc4)CC3)c2c1 |
| 100 | 0.07 | COc1ccc(N2CCN(CCCCc3c[nH]c4ccc(C(N)=O)cc34)CC2)c(OC)c1 |
| 5 | 0.01 | N#Cc1c(F)cccc1N1CCN(CCCCc2c[nH]c3ccc(C(N)=O)cc23)CC1 |
